Source: article PMC8848307 (Journal of medicinal chemistry, 2019)
Several values for one entry are separate records, joined by “and”; a condition that tells them apart may be missing. Equal values may be shown once.

Legend:
[1] = target: human recombinant STAT3 SH2 protein (Homo sapiens, UniProt P40763); test: Fluorescence polarization; type: binding; details: for times less potent than SI-109 in binding to STAT3: ratio of binding affinities vs SI-109
STAT3 protein [2] = target: T1, STAT3 protein (Homo sapiens, UniProt P40763); test: Western blotting of STAT3 degradation in Molm-16 cells; type: cell-based; details: for times less potent than SD-36 in STAT3 degradation: Molm-16 cells, ratio of DC50; for degradation of total STAT3 and pSTAT3^Y705 proteins: Molm-16, concentrations up to 10 μM
T1 sequence (P40763 whole entry): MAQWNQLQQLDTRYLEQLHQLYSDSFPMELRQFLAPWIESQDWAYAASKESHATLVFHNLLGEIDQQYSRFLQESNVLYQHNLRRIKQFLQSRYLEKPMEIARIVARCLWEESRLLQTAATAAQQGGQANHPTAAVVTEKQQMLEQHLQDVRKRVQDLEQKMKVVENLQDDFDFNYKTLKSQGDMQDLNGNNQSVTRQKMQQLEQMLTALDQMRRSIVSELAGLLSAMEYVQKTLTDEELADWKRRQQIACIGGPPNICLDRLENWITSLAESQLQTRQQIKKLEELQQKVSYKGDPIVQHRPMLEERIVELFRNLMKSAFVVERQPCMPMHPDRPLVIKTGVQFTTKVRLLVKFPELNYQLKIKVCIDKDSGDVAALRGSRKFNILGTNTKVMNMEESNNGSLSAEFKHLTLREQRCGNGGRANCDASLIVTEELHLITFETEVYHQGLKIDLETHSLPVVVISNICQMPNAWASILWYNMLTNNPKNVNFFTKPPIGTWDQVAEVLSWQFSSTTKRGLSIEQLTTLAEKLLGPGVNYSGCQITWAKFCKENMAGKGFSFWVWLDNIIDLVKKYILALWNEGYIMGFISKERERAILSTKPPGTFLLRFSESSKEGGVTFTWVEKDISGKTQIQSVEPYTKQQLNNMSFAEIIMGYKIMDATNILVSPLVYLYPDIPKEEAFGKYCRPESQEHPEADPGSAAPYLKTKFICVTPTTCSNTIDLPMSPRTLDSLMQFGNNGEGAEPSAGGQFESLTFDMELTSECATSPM

STAT3 protein [3] = target: T1, STAT3 protein; test: Western blotting of STAT3 degradation in SU-DHL-1 cells; type: cell-based; details: for times less potent than SD-36 in STAT3 degradation: SU-DHL-1 cells, ratio of DC50; for reducing the levels of STAT3 and pSTAT3^Y705 proteins: SU-DHL-1, up to 5 μM
STAT3 protein [4] = target: STAT3 protein (Mus musculus, UniProt P42227); test: Pharmacodynamics in native mouse spleen tissue; type: in vivo; details: single intravenous dose, 25 mg/kg, CD-1 mice
Sequence of STAT3 protein (Mus musculus, UniProt P42227) (P42227 whole entry): as the sequence (P40763 whole entry) above, with E760D counted along it
Outline: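 Female CD-1 mice received a single intravenous dose of test compound or vehicle (10% PEG400 + 90% PBS). Mice were euthanized at set time points and spleens harvested. Native spleen lysates were immunoblotted for STAT3.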

Molm-16 cell line = test: Cell growth assay; type: cell-based; details: Molm-16

Sequence of human recombinant STAT3 SH2 protein (P40763 127-688): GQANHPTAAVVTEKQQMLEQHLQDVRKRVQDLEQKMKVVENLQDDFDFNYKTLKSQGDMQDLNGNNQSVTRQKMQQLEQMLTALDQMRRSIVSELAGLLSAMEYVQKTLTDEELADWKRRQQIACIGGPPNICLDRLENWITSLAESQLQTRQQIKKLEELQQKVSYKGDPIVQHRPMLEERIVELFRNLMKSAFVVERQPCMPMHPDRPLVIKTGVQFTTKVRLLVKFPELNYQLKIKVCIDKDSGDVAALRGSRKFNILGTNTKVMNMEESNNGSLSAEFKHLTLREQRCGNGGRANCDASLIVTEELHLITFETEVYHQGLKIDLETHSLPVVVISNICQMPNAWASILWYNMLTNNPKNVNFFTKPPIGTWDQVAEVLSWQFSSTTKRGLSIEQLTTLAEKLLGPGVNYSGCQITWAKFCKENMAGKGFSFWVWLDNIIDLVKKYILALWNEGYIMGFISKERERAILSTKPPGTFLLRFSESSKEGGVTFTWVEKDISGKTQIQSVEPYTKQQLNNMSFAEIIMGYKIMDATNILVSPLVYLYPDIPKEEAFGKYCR

NC(=O)CC[C@H](NC(=O)[C@@H]1CC[C@@H]2CCCC[C@H](NC(=O)c3cc4cc(CP(=O)(O)O)ccc4[nH]3)C(=O)N21)C(=O)NCc1ccccc1 [Compound 3, (2-((3S,6S)-3-((S)-5-Amino-1-(benzylamino)-1,5-dioxopentan-2-ylcarbamoyl)-5-oxodecahydropyrrolo[1,2-a]azocin-6-ylcarbamoyl)-1H-indol-5-yl)methylphosphonic Acid]
times weaker than 2 in binding to STAT3 ([1]; ratio of Ki vs compound 2): 30 times

NC(=O)CC[C@H](NC(=O)[C@@H]1CC[C@@H]2CCCC[C@H](NC(=O)c3cc4cc(C(F)(F)P(=O)(O)O)ccc4[nH]3)C(=O)N21)C(=O)NCc1ccccc1 [Compound 4, (2-((3S,6S)-3-((S)-5-Amino-1-(benzylamino)-1,5-dioxopentan-2-ylcarbamoyl)-5-oxodecahydropyrrolo[1,2-a]azocin-6-ylcarbamoyl)-1H-indol-5-yl)difluoromethylphosphonic Acid]
times more potent than 3 in binding to STAT3 ([1]; ratio of Ki vs compound 3): > 100 times

CC(=O)N1CC[C@H]2CC[C@@H](C(=O)N[C@@H](CCC(N)=O)C(=O)NC(c3ccccc3)c3ccccc3)N2C(=O)[C@@H](NC(=O)c2cc3cc(OP(=O)(O)O)ccc3[nH]2)C1 [Compound 9, 2-(((5S,8S,10aR)-3-Acetyl-8-(((S)-5-amino-1-(benzhydrylamino)-1,5-dioxopentan-2-yl)carbamoyl)-6-oxodecahydropyrrolo[1,2-a][1,5]diazocin-5-yl)carbamoyl)-1H-indol-5-yl Dihydrogen Phosphate]
times less potent than SI-109 in binding to STAT3 [1]: 2 times

CC(=O)N1CC[C@H]2CC[C@@H](C(=O)N[C@@H](CCC(N)=O)C(=O)NC(c3ccccc3)c3ccccc3)N2C(=O)[C@@H](NC(=O)c2cc3cc(CP(=O)(O)O)ccc3[nH]2)C1 [Compound 10, ((2-(((5S,8S,10aR)-3-Acetyl-8-(((S)-5-amino-1-(benzhydrylamino)-1,5-dioxopentan-2-yl)carbamoyl)-6-oxodecahydropyrrolo[1,2-a][1,5]diazocin-5-yl)carbamoyl)-1 H-indol-5-yl)methyl)phosphonic Acid]
times less potent than SI-109 in binding to STAT3 [1]: 14 times

CC(=O)N1CC[C@H]2CC[C@@H](C(=O)N[C@@H](CCC(N)=O)C(=O)NC(c3ccccc3)c3ccccc3)N2C(=O)[C@@H](NC(=O)/C=C(\C)c2ccc(C(F)(F)P(=O)(O)O)cc2)C1 [Compound 11, ((4-((E)-4-(((5S,8S,10aR)-3-Acetyl-8-(((S)-5-amino-1-(benzhydrylamino)-1,5-dioxopentan-2-yl)carbamoyl)-6-oxodecahydropyrrolo[1,2-a][1,5]diazocin-5-yl)amino)-4-oxobut-2-en-2-yl)phenyl)difluoromethyl)phosphonic Acid]
times less potent than SI-109 in binding to STAT3 [1]: > 10 times

NC(=O)CC[C@H](NC(=O)[C@@H]1CC[C@@H]2CCN(CCCCCCC#Cc3cccc4c3CN(C3CCC(=O)NC3=O)C4=O)C[C@H](NC(=O)c3cc4cc(C(F)(F)P(=O)(O)O)ccc4[nH]3)C(=O)N21)C(=O)NC(c1ccccc1)c1ccccc1 (stereo partly drawn) [Compound 17, ((2-(((5S,8S,10aR)-8-(((S)-5-Amino-1-(benzhydrylamino)-1,5-dioxopentan-2-yl)carbamoyl)-3-(8-(2-(2,6-dioxopiperidin-3-yl)-1-oxoisoindolin-4-yl)oct-7-yn-1-yl)-6-oxodecahydropyrrolo[1,2-a][1,5]diazocin-5-yl)carbamoyl)-1H-indol-5-yl)difluoromethyl)phosphonic Acid]
times less potent than SD-36 in STAT3 degradation (STAT3 protein [2]): > 10 times
times less potent than SD-36 in STAT3 degradation (STAT3 protein [3]): 30 times

NC(=O)CC[C@H](NC(=O)[C@@H]1CC[C@@H]2CCN(C(=O)NCCCCC#Cc3cccc4c3CN(C3CCC(=O)NC3=O)C4=O)C[C@H](NC(=O)c3cc4cc(C(F)(F)P(=O)(O)O)ccc4[nH]3)C(=O)N21)C(=O)NC(c1ccccc1)c1ccccc1 (stereo partly drawn) [Compound 19, ((2-(((5S,8S,10aR)-8-(((S)-5-Amino-1-(benzhydrylamino)-1,5-dioxopentan-2-yl)carbamoyl)-3-((6-(2-(2,6-dioxopiperidin-3-yl)-1-oxoisoindolin-4-yl)hex-5-yn-1-yl)carbamoyl)-6-oxodecahydropyrrolo[1,2-a][1,5]diazocin-5-yl)carbamoyl)-1H-indol-5-yl)difluoromethyl)phosphonic Acid]
persistence of STAT3 reduction in spleen (STAT3 protein [4]): more than 48 h
reducing STAT3 protein in native mouse spleen tissue (STAT3 protein [4]): very effective

NC(=O)CC[C@H](NC(=O)[C@@H]1CC[C@@H]2CCN(C(=O)CCCCCC#Cc3cccc4c3C(=O)N(C3CCC(=O)NC3=O)C4=O)C[C@H](NC(=O)c3cc4cc(C(F)(F)P(=O)(O)O)ccc4[nH]3)C(=O)N21)C(=O)NC(c1ccccc1)c1ccccc1 (stereo partly drawn) [Compound 27, ((2-(((5S,8S,10aR)-8-(((S)-5-Amino-1-(benzhydrylamino)-1,5-dioxopentan-2-yl)carbamoyl)-3-(8-(2-(2,6-dioxopiperidin-3-yl)-1,3-dioxoisoindolin-4-yl)oct-7-ynoyl)-6-oxodecahydropyrrolo[1,2-a][1,5]diazocin-5-yl)carbamoyl)-1H-indol-5-yl)difluoromethyl)phosphonic Acid]
times less potent than SD-36 in STAT3 degradation (STAT3 protein [2]): > 50 times
reducing the levels of STAT3 and pSTAT3^Y705 proteins (STAT3 protein [3]): ineffective

NC(=O)CC[C@H](NC(=O)[C@@H]1CC[C@@H]2CCN(C(=O)CCCCCC#Cc3cccc4c3CN(C3CCC(=O)NC3=O)C4=O)C[C@H](NC(=O)c3cc4cc(C(F)(F)P(=O)(O)O)ccc4[nH]3)C(=O)N21)C(=O)NCc1ccccc1 (stereo partly drawn) [Compound 30, ((2-(((5S,8S,10aR)-8-(((S)-5-Amino-1-(benzylamino)-1,5-dioxopentan-2-yl)carbamoyl)-3-(8-(2-(2,6-dioxopiperidin-3-yl)-1-oxoisoindolin-4-yl)oct-7-ynoyl)-6-oxodecahydropyrrolo-[1,2-a][1,5]diazocin-5-yl)carbamoyl) −1H-indol-5-yl)difluoromethyl)phosphonic Acid]
times less potent than SD-36 in STAT3 degradation (STAT3 protein [2]): 4 times
times less potent than SD-36 in STAT3 degradation (STAT3 protein [3]): 2 times

CNC(=O)[C@H](CCC(N)=O)NC(=O)[C@@H]1CC[C@@H]2CCN(C(=O)CCCCCC#Cc3cccc4c3CN(C3CCC(=O)NC3=O)C4=O)C[C@H](NC(=O)c3cc4cc(C(F)(F)P(=O)(O)O)ccc4[nH]3)C(=O)N21 (stereo partly drawn) [Compound 31, ((2-(((5S,8S,10aR)-8-(((S)-5-Amino-1-(methylamino)-1,5-dioxopentan-2-yl)carbamoyl)-3-(8-(2-(2,6-dioxopiperidin-3-yl)-1-oxoisoindolin-4-yl)oct-7-ynoyl)-6-oxodecahydropyrrolo-[1,2-a][1,5]diazocin-5-yl)carbamoyl)-1H-indol-5-yl)difluoromethyl)phosphonic Acid]
times less potent than SD-36 in STAT3 degradation (STAT3 protein [2]): 10 times and > 10 times
times less potent than SD-36 in STAT3 degradation (STAT3 protein [3]): 30 times

NC(=O)CC[C@H](NC(=O)[C@@H]1CC[C@@H]2CCN(C(=O)CCCCCC#Cc3cccc4c3CN(C3CCC(=O)NC3=O)C4=O)C[C@H](NC(=O)c3cc4cc(OP(=O)(O)O)ccc4[nH]3)C(=O)N21)C(=O)NC(c1ccccc1)c1ccccc1 (stereo partly drawn) [Compound 32, 2-(((5S,8S,10aR)-8-(((S)-5-Amino-1-(benzhydrylamino)-1,5-dioxopentan-2-yl)carbamoyl)-3-(8-(2-(2,6-dioxopiperidin-3-yl)-1-oxoisoindolin-4-yl)oct-7-ynoyl)-6-oxodecahydropyrrolo-[1,2-a][1,5]diazocin-5-yl)carbamoyl)-1H-indol-5-yl Dihydrogen Phosphate]
degradation of total STAT3 and pSTAT3^Y705 proteins (STAT3 protein [2]): fail to degrade
activity in inhibition of cell growth (Molm-16 cell line): very weak activity

NC(=O)CC[C@H](NC(=O)[C@@H]1CC[C@@H]2CCN(C(=O)CCCCCC#Cc3cccc4c3CN(C3CCC(=O)NC3=O)C4=O)C[C@H](NC(=O)c3cc4cc(CP(=O)(O)O)ccc4[nH]3)C(=O)N21)C(=O)NC(c1ccccc1)c1ccccc1 (stereo partly drawn) [Compound 33, ((2-(((5S,8S,10aR)-8-(((S)-5-Amino-1-(benzhydrylamino)-1,5-dioxopentan-2-yl)carbamoyl)-3-(8-(2-(2,6-dioxopiperidin-3-yl)-1-oxoisoindolin-4-yl)oct-7-ynoyl)-6-oxodecahydropyrrolo-[1,2-a][1,5]diazocin-5-yl)carbamoyl)-1H-indol-5-yl)methyl)-phosphonic Acid]
degradation of total STAT3 and pSTAT3^Y705 proteins (STAT3 protein [2]): fail to degrade
activity in inhibition of cell growth (Molm-16 cell line): very weak activity

C/C(=C\C(=O)N[C@H]1CN(C(=O)CCCCCC#Cc2cccc3c2CN(C2CCC(=O)NC2=O)C3=O)CC[C@H]2CC[C@@H](C(=O)N[C@@H](CCC(N)=O)C(=O)NC(c3ccccc3)c3ccccc3)N2C1=O)c1ccc(C(F)(F)P(=O)(O)O)cc1 (stereo partly drawn) [Compound 34, ((4-((E)-4-(((5S,8S,10aR)-8-(((S)-5-Amino-1-(benzhydrylamino)-1,5-dioxopentan-2-yl)carbamoyl)-3-(8-(2-(2,6-dioxopiperidin-3-yl)-1-oxoisoindolin-4-yl)oct-7-ynoyl)-6-oxodecahydropyrrolo[1,2-a][1,5]diazocin-5-yl)amino)-4-oxobut-2-en-2-yl)phenyl)difluoromethyl)phosphonic Acid]
times less potent than SD-36 in STAT3 degradation (STAT3 protein [2]): > 70 times
effect on the levels of STAT3 and pSTAT3^Y705 (STAT3 protein [3]; SU-DHL-1, concentrations up to 10 μM): fails to degrade
reducing the levels of STAT3 and pSTAT3^Y705 proteins (STAT3 protein [3]): ineffective
